Here are results for 2 compounds from ChEMBL document CHEMBL1687854 (Antimicrob Agents Chemother, 2011).

Data set [1] has as its system Homo sapiens. The experiment in a line: Non-renal clearance in healthy human at 500 mg, iv. Type of data set: ADME, organism-based. To be noted: in vivo. The gist of the method: (§1)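 Healthy volunteers (n = 12) got a single 1-h 500-mg IV infusion. Plasma was sampled predose and at 0.25–12 h and assayed by LC-MS/MS (LLOQ 0.1 μg/ml). Noncompartmental analysis gave CL = dose/AUC0-∞ and CL_R = 0–12 h urinary amount/AUC0-12. Nonrenal CL = CL − CL_R. Values are means ± SD.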

Data set [2] is described as follows: AUC (0 to infinity) in end stage renal disease patient undergoing 12 hours continuous venovenous hemofiltration at 500 mg, iv. Type of data set: ADME, organism-based. Also on record: dose 500 mg, time infinity, route intravenous. The following applies: human, plasma.
Data set [3] is described as follows: Terminal half life in end stage renal disease patient undergoing 12 hours continuous venovenous hemofiltration at 500 mg, iv. Type of data set: ADME, organism-based. The following applies: human, in vivo, read-out: beta t1/2 (converted). The gist of the method:
(§2)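 Prefilter plasma was taken up to 12 h and measured by LC-MS/MS. Terminal λz came from log-linear regression over 1.5–12 h, and t1/2 = 0.693/λz (noncompartmental).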

Data set [4] in a line: (§3) Clearance in end stage renal disease patient undergoing 12 hours continuous venovenous hemofiltration at 500 mg, iv. Type of data set: ADME, organism-based. To be noted: human, in vivo, 500 mg.
In data set [5] the test system is Homo sapiens. Described as §3. The following applies: in vivo, 12 h. In kind it is ADME, organism-based.
Data set [6] deals with Homo sapiens. The data set is described as follows: Non-renal clearance in end stage renal disease patient undergoing 12 hours continuous venovenous hemofiltration at 500 mg, iv. In kind it is ADME, organism-based. To be noted: in vivo. The gist of the method: (§4)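 For dialysis-dependent subjects on CVVH or CVVHDF after a 1-h 500-mg IV infusion, nonrenal CL = CL − (CL_R + CL_CRRT). CL_CRRT was the UF (or UF/dialysate) flow rate for each collection interval × the average sieving (or saturation) coefficient, where each coefficient is the fluid/plasma concentration ratio from paired samples at 1.25–12 h. Values are means ± SD.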

The nature of data set [7]: AUC (0 to infinity) in end stage renal disease patient undergoing 12 hours continuous venovenous hemodiafiltration at 500 mg, iv. Type of data set: ADME, organism-based. Also on record: dose 500 mg, route intravenous, time infinity. The following applies: human, plasma.
Data set [8] can be described thus: Terminal half life in end stage renal disease patient undergoing 12 hours continuous venovenous hemodiafiltration at 500 mg, iv. In kind it is ADME, organism-based. The following applies: human, in vivo, read-out: beta t1/2 (converted). In outline: as §2
Data set [9] is described as follows: (§5) Clearance in end stage renal disease patient undergoing 12 hours continuous venovenous hemodiafiltration at 500 mg, iv. The following applies: human, in vivo, 500 mg. Type of data set: ADME, organism-based.
The subject of data set [10] is Homo sapiens. The description is as §5. In kind it is ADME, organism-based. The following applies: in vivo, 12 h.
Data set [11] relates to Homo sapiens. The data set is described as follows: Non-renal clearance in end stage renal disease patient undergoing 12 hours continuous venovenous hemodiafiltration at 500 mg, iv. Type of data set: ADME, organism-based. The following applies: in vivo. In outline: as §4
Data set [12] is described as follows: (§6) Clearance in healthy human at 500 mg, iv. In kind it is ADME, organism-based. The following applies: in vivo, 500 mg. In outline:
as §1

The subject of data set [13] is Homo sapiens. The description is as §6. Type of data set: ADME, organism-based. To be noted: in vivo. In outline: as §1
The nature of data set [14]: Renal clearance in healthy human at 500 mg, iv. In kind it is ADME, organism-based, Kidney. The following applies: in vivo, read-out: CL_renal (converted). The gist of the method: as §1
The subject of data set [15] is Homo sapiens. The experiment in a line: Toxicity in healthy human assessed as pancreatitis at 500 mg, iv after 1 day. In kind it is organism-based. To be noted: in vivo, 24 h.
Data set [16] deals with Homo sapiens. The experiment in a line: Toxicity in healthy human assessed as pancreatitis at 500 mg, iv after 2 days. Type of data set: organism-based. To be noted: in vivo, 48 h.

For `C[C@@H](O)[C@@H](C(=O)O)[C@@H]1NC(C(=O)O)=C(S[C@@H]2CN[C@H](CNS(N)(=O)=O)C2)[C@@H]1C`, the CL in the data set with Homo sapiens [1] stood at 14.2 L/h.

Regarding `C[C@@H](O)[C@H]1C(=O)N2C(C(=O)O)=C(S[C@@H]3CN[C@H](CNS(N)(=O)=O)C3)[C@H](C)[C@H]12` [DORIPENEM], the AUC(0-inf) in data set [2] was found to be 114 µg·h/mL; in [7] it was 87500 ng·h/mL. Further, the half-life in [3] was 254 min; in data set [8], 232 min. Also, the clearance in [4] is 82.4 mL/min; in data set [9], 98.2 mL/min; in [12], 265 mL/min. The CL in the data set on Homo sapiens [5] is 4.94 L/h; in the data set on Homo sapiens [6], 3.58 L/h; in the data set on Homo sapiens [10] it was 5.98 L/h; in the data set on Homo sapiens [11], 4.22 L/h; in the data set on Homo sapiens [13], 15.9 L/h; with Homo sapiens [1] it was 6.73 L/h. The CL renal in [14] is 153 mL/min. The values for the Activity result in the data set on Homo sapiens [15] and in the data set with Homo sapiens [16] were “Toxic” and “Non-toxic”, respectively.
